Measurements as given in ChEMBL document CHEMBL1155371, “Small molecule inhibitors of the neuropilin-1 vascular endothelial growth factor A (VEGF-A) interaction” (J Med Chem, 2010).
The source made the active and inactive calls. No cut-off for these calls is given here. Where a SMILES comes first, the peptide text is derived from it.

How the values were obtained:
[1] = target: T1, Neuropilin-1 (Homo sapiens, UniProt O14786); experiment: Displacement of [125I]VEGF-A from human NRP1 expressed in pig aortic endothelial cells at 100 uM; assay type: cell-based; conditions: Endothelial cell
T1 sequence (O14786 whole entry): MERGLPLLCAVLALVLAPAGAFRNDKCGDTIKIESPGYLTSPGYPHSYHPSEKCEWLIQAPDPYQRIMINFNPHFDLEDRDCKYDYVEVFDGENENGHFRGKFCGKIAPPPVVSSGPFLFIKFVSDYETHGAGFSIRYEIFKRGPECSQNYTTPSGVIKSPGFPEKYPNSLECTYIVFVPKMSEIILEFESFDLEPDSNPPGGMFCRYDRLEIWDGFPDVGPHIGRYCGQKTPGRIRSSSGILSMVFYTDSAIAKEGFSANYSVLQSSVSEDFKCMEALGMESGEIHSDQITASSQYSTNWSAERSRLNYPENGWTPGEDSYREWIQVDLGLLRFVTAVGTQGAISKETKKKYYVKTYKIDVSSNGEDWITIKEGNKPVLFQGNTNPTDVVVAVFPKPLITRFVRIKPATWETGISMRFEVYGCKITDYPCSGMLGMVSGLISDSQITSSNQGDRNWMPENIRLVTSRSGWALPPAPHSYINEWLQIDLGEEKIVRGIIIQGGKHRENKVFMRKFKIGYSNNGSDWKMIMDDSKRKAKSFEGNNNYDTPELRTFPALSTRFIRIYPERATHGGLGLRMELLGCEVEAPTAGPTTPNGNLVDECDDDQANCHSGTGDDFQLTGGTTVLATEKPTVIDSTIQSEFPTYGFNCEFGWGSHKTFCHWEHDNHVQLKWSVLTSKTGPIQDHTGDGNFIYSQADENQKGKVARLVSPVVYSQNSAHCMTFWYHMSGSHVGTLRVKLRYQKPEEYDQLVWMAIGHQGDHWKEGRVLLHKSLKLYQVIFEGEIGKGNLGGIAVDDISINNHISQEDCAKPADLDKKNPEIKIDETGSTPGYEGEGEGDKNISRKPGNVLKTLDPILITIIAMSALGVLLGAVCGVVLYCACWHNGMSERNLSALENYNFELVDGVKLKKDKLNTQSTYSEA
Outline: (§1)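 PAE cells stably expressing NRP1 (Ham's F12, 10% FBS, hygromycin B) grown to confluence. Compounds at 0.1−100 μM (single-point inhibition read at 100 μM) were added, then 0.1 nM 125I-VEGF-A165. Nonspecific binding was taken with 100-fold excess unlabeled VEGF. IC50 came from competition curves; three independent experiments, triplicate per concentration, mean ± SEM.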

[2] = target: T1, Neuropilin-1; experiment: Displacement of [125I]VEGF-A from human NRP1 expressed in pig aortic endothelial cells; assay type: cell-based, Endothelial cell; outline: as §1
[3] = tested on: A549; experiment: Cytotoxicity against human A549 cells after 48 hrs by XTT method; assay type: functional, cell-based
Outline: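 A549 lung carcinoma cells seeded at 4 × 10^3 per well in serum-free medium, with compound added. After 44 h incubation, XTT labeling reagent was added and cells were incubated a further 4 h, giving 48 h total. Formazan read at 490 nm against a 595 nm reference. Three independent experiments, each in triplicate, reported as mean ± SEM.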

[4] = tested on: HUVEC; experiment: Inhibition of VEGF-A-induced chemotaxis in HUVEC assessed as reduction in cell migration; assay type: functional, cell-based; conditions: Homo sapiens
Outline: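 HUVECs in EBM/0.1% BSA were pretreated 30 min with compound or DMSO, and 1.5 × 10^5 cells were loaded into collagen I-coated 8 μm-pore transwell inserts. Cells migrated toward 25 ng/mL VEGF or medium control for 4 h at 37 °C. Migrated cells were stained and counted in four fields at ×100. Three experiments in duplicate, mean ± SEM.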

[5] = target: T1, Neuropilin-1; experiment: Displacement of […] from human NRP1 expressed in human DU145 cells; assay type: cell-based, DU-145
[6] = target: Vascular endothelial growth factor receptor 2 (Homo sapiens) (UniProt P35968); experiment: Inhibition of VEGF-A-induced VEGFR2 phosphorylation in HUVEC by ELISA; assay type: cell-based
Chain of Vascular endothelial growth factor receptor 2 (Homo sapiens) (P35968 whole entry): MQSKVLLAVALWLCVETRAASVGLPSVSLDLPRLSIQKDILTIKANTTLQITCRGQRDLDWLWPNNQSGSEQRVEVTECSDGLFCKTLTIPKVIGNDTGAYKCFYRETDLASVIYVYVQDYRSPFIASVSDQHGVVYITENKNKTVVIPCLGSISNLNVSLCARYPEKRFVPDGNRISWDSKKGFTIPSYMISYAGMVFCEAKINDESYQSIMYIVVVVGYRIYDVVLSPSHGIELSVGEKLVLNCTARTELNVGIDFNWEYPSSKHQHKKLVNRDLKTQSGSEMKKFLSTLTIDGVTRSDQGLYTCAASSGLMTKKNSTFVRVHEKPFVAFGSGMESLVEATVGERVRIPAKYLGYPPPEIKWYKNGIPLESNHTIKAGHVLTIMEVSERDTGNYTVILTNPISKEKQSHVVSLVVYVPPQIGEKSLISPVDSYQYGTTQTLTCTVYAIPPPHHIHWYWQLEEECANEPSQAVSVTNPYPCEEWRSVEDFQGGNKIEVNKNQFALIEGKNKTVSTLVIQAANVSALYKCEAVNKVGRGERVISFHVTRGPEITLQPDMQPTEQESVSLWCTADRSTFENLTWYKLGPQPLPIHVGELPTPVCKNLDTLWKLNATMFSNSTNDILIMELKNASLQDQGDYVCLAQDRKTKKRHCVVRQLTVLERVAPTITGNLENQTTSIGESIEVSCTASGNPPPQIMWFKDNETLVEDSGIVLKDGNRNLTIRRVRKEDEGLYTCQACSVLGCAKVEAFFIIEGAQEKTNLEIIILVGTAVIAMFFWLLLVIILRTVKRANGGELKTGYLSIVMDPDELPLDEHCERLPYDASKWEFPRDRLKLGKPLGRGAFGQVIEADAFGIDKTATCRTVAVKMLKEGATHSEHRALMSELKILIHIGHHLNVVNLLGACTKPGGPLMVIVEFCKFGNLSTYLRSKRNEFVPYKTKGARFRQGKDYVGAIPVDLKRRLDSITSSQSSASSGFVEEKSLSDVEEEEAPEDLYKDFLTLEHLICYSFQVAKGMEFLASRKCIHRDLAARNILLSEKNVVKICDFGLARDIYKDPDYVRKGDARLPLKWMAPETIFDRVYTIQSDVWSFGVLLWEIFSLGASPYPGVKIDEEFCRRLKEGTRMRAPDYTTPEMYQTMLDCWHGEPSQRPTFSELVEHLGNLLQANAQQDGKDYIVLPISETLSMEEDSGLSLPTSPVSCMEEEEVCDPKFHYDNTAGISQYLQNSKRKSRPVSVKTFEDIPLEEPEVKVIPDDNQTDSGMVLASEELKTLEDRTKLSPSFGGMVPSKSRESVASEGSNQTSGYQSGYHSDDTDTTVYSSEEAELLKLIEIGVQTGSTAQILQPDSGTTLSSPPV
Outline: (§2)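 Confluent HUVECs were pretreated 30 min with compound or DMSO vehicle, then stimulated with or without 25 ng/mL VEGF-A165 for 5 min at 37 °C. Tyr1175-phosphorylated and total VEGFR2 in lysates were measured by sandwich ELISA kits. Three independent experiments in duplicate, mean ± SEM.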

[7] = target: T1, Neuropilin-1; experiment: Displacement of [125I]VEGF-A from human NRP1 expressed in human A549 cells; assay type: cell-based
[8] = target: Vascular endothelial growth factor receptor 1 (Homo sapiens) (UniProt P17948); experiment: Displacement of biotinylated-[…] from human VEGFR1 expressed in human A549 cells; assay type: cell-based
Chain of Vascular endothelial growth factor receptor 1 (Homo sapiens) (P17948 whole entry, the tested form may be a part): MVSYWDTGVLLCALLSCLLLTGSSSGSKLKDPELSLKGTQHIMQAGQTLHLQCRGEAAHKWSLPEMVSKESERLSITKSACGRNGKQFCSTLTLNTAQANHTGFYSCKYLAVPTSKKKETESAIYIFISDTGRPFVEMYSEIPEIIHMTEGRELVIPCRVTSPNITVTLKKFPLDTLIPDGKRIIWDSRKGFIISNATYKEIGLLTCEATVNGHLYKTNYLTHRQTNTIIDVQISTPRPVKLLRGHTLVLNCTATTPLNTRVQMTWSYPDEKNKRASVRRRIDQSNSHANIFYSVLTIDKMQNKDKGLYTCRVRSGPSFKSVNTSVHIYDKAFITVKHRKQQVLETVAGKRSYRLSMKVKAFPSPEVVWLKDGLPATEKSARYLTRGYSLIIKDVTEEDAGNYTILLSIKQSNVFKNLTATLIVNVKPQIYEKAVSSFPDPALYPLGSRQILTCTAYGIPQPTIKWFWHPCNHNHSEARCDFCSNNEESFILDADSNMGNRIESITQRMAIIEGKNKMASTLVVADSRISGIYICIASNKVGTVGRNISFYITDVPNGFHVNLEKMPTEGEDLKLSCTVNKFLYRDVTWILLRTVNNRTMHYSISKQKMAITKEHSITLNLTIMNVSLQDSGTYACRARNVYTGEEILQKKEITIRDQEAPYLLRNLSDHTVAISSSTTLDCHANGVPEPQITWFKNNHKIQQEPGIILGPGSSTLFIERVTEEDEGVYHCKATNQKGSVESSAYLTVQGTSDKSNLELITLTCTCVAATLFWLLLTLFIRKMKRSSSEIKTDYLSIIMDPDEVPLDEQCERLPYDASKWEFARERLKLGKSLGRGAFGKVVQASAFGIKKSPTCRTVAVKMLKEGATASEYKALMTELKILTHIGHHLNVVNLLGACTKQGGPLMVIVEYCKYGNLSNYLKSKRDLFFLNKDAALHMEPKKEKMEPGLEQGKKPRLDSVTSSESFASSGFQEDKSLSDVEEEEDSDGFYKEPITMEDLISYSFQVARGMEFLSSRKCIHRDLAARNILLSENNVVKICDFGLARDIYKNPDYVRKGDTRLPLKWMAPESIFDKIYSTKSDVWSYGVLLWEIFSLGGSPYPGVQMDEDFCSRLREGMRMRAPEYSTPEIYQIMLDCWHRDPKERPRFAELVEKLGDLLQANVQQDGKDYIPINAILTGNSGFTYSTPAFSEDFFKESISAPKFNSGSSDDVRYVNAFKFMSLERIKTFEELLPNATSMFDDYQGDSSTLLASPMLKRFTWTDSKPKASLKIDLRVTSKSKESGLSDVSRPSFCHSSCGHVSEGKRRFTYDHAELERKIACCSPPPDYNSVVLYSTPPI

[9] = target: T1, Neuropilin-1; experiment: Displacement of […] from NRP1 b1 domain by cell-free assay
[10] = target: Vascular endothelial growth factor receptor 2 (Homo sapiens) (UniProt P35968); experiment: Inhibition of VEGF-A-induced VEGFR2 phosphorylation in HUVEC at 100 uM by ELISA; assay type: cell-based; outline: as §2
[11] = target: Vascular endothelial growth factor receptor 2 (Homo sapiens) (UniProt P35968); experiment: Displacement of biotinylated-[…] from human VEGFR2 expressed in human DU145 cells; assay type: cell-based; conditions: DU-145
[12] = target: Vascular endothelial growth factor receptor 2 (Homo sapiens) (UniProt P35968); experiment: Displacement of biotinylated-[…] from human VEGFR2 expressed in human A549 cells; assay type: cell-based
[13] = target: Vascular endothelial growth factor receptor 1 (Homo sapiens) (UniProt P17948); experiment: Displacement of biotinylated-[…] from human VEGFR1 expressed in human DU145 cells; assay type: cell-based; conditions: DU-145
[14] = target: T1, Neuropilin-1; experiment: Displacement of biotinylated-[…] from human NRP1 expressed in HUVEC; assay type: cell-based

## N=C(N)NCCC[C@H](NC(=O)c1sccc1NS(=O)(=O)c1ccc([N+](=O)[O-])cc1)C(=O)O (stereo in doubt; 38) [listing 1 of 2 here]
[1]
  Activity: 75%

## N=C(N)NCCC[C@H](NC(=O)C1CCN(Cc2cccc(NC(=O)CCCCCN)c2)CC1)C(=O)O
[1]
  Activity: 35%

## C[C@@H](NC(=O)[C@@H]1CCCN1C(=O)[C@@H](N)CCCCN)C(=O)N[C@@H](CCCNC(=N)N)C(=O)O
[1]
  Activity: 36%

## N=C(N)NCCC[C@H](NC(=O)c1sccc1NS(=O)(=O)c1cccc2nonc12)C(=O)O
[1]
  Activity: 87%
[2]
  IC50: 17 µM

## N=C(N)NCCC[C@H](NC(=O)c1ccccc1S(=O)(=O)C1CCNCC1)C(=O)O
[1]
  Activity: 10%

## N=C(N)NCCCC[C@@H](CC(=O)O)NC(=O)c1sccc1NS(=O)(=O)c1ccc2nsnc2c1
[1]
  Activity: 11%

## CN(c1ccsc1C(=O)N[C@@H](CCCNC(=N)N)C(=O)O)S(=O)(=O)c1ccc([N+](=O)[O-])cc1
[1]
  Activity: 42%

## Cc1oc(-c2ccc(NC(=O)CCCCN)cc2)cc1C(=O)N[C@@H](CCCNC(=N)N)C(=O)O
[1]
  Activity: 31%

## C[C@H](NC(=O)[C@@H]1CCCN1C(=O)[C@@H](N)CCCCN)C(=O)N[C@H](CCCNC(=N)N)C(=O)O
[1]
  Activity: 22%

## N=C(N)NCCC[C@H](NC(=O)c1sccc1NS(=O)(=O)c1ccc(F)cc1F)C(=O)O
[1]
  Activity: 79%
[2]
  IC50: 33 µM

## O=c1[nH]cc(F)c(=O)[nH]1 [FLUOROURACIL]
[3]; A549, 48 h
  IC50: 78 µM

## CC(=O)Nc1ccc(S(=O)(=O)Nc2ccsc2C(=O)N[C@@H](CCCNC(=N)N)C(=O)O)cc1
[1]
  Activity: 84%
[2]
  IC50: 18 µM

## N=C(N)NCCC[C@H](NC(=O)c1cccs1)C(=O)O
[1]
  Activity: 28%

## N=C(N)NCCC[C@H](NC(=O)c1sccc1NS(=O)(=O)c1ccc([N+](=O)[O-])cc1)C(=O)O (stereo in doubt; 46) [listing 1 of 2 here]
[2]; endothelial cell
  IC50: 52 µM

## N=C(N)NCCC[C@H](NC(=O)c1sccc1NS(=O)(=O)c1ccc([N+](=O)[O-])cc1)C(=O)O (stereo in doubt; 46) [listing 2 of 2 here]
[1]
  Activity: 75%

## N=C(N)NC(=O)CC[C@H](NC(=O)c1sccc1NS(=O)(=O)c1ccc([N+](=O)[O-])cc1)C(=O)O
[1]
  Activity: 58%

## N=C(N)Nc1ccc(C[C@H](NC(=O)c2sccc2NS(=O)(=O)c2ccc(N)cc2)C(=O)O)cc1
[1]
  Activity: 13%

## C[C@H](NC(=O)[C@@H]1CCCN1C(=O)[C@@H](N)CCCCN)C(=O)N[C@@H](CCCCN)C(=O)O (H-KPAK-OH)
[1]
  Activity: 22%

## N=C(N)NCCC[C@@H](CO)NC(=O)c1sccc1NS(=O)(=O)c1ccc2nsnc2c1
[1]
  Activity: 21%

## NCCCC[C@H](NC(=O)c1sccc1NS(=O)(=O)c1ccc([N+](=O)[O-])cc1)C(=O)O
[1]
  Activity: 20%

## N=C(N)NCCC[C@H](NC(=O)c1cccc(-c2cccc(NC(=O)CCCCCN)c2)c1)C(=O)O
[1]
  Activity: 40%

## N=C(N)NCCC[C@H](NC(=O)c1sccc1NS(=O)(=O)c1ccc(N)cc1)C(=O)O
[1]
  Activity: 78%
[2]
  IC50: 13 µM

## C[C@H](NC(=O)[C@@H]1CCCN1C(=O)[C@H](N)CCCCN)C(=O)N[C@@H](CCCNC(=N)N)C(=O)O
[1]
  Activity: 51%

## N=C(N)NCCC[C@H](NC(=O)C1CCN(Cc2nc(O)nc(NCCCCN)n2)CC1)C(=O)O
[1]
  Activity: 32%

## N=C(N)NCCC[C@H](NC(=O)c1sccc1S(=O)(=O)Nc1ccc(N)cc1)C(=O)O
[1]
  Activity: 0%

## N=C(N)NCCC[C@H](NC(=O)c1sccc1NS(=O)(=O)c1ccc([N+](=O)[O-])cc1)C(=O)O (stereo in doubt; 38) [listing 2 of 2 here]
[2]
  IC50: 52 µM

## CN(c1ccsc1C(=O)N[C@@H](CCCNC(=N)N)C(=O)O)S(=O)(=O)c1ccc(N)cc1
[1]
  Activity: 25%

## C[C@H](NC(=O)[C@@H]1CCCN1C(=O)[C@@H](N)CCCCN)C(=O)N[C@@H](CCC(N)=O)C(=O)O (H-KPAQ-OH)
[1]
  Activity: 19%

## N=C(N)NCCC[C@H](NC(=O)c1cccc(-c2cccc(NC(=O)C3CCC(CN)CC3)c2)c1)C(=O)O (some centres undefined)
[1]
  Activity: 49%

## N=C(N)NCCC[C@H](NC(=O)c1sccc1NS(=O)(=O)c1ccccc1[N+](=O)[O-])C(=O)O
[1]
  Activity: 100%
[2]
  IC50: 9 µM

## N=C(N)NCCC[C@H](NC(=O)[C@H](Cc1ccccc1)NC(=O)[C@@H]1CCCN1C(=O)[C@@H](N)CCCCN)C(=O)O (H-KPFR-OH)
[1]
  Activity: 63%

## N=C(N)NCCC[C@H](NC(=O)c1sccc1NS(=O)(=O)c1cccc2nsnc12)C(=O)O
[4]
  inhibition: Active
[5]
  IC50: 3 µM
[6]
  inhibition: Dose-dependent effect
[7]
  IC50: 7 µM
[1]
  Activity: 99%
[3]
  Activity: Active
[8]
  Activity: inactive
[9]
  IC50: 3 µM
[10]
  inhibition: 34%
[2]
  IC50: 8 µM
[11]
  Activity: inactive
[12]
  Activity: inactive
[13]
  Activity: inactive
[14]
  IC50: 23 µM

## N=C(N)NCCC[C@@H](NC(=O)c1sccc1NS(=O)(=O)c1ccc(N)cc1)C(=O)O
[1]
  Activity: 36%

## Cc1nc(S(=O)(=O)Nc2ccsc2C(=O)N[C@@H](CCCNC(=N)N)C(=O)O)cn1C
[1]
  Activity: 88%
[2]
  IC50: 12 µM

## C/N=C(/NC)NCCC[C@H](NC(=O)c1sccc1NS(=O)(=O)c1ccc([N+](=O)[O-])cc1)C(=O)O
[1]
  Activity: 12%

## N=C(N)NCCCC[C@H](NC(=O)c1sccc1NS(=O)(=O)c1ccc(N)cc1)C(=O)O
[1]
  Activity: 20%

## N=C(N)NCCC[C@H](NC(=O)c1sccc1NS(=O)(=O)c1cccc(N)c1)C(=O)O
[1]
  Activity: 84%
[2]
  IC50: 14 µM

## N=C(N)NCCC[C@H](NC(=O)c1sccc1NS(=O)(=O)c1ccc2nsnc2c1)C(=O)NO
[1]
  Activity: 59%

## COC(=O)[C@H](CCCNC(=N)N)NC(=O)c1sccc1NS(=O)(=O)c1ccc([N+](=O)[O-])cc1
[1]
  Activity: 21%

## N=C(N)NCCC[C@H](NC(=O)[C@@H]1CCCN1C(=O)[C@@H]1CCCN1C(=O)[C@@H](N)CCCCN)C(=O)O (H-KPPR-OH)
[1]
  Activity: 96%
[2]
  IC50: 14 µM

## C[C@H](NC(=O)[C@@H]1CCCN1C(=O)[C@@H](N)CCCCN)C(=O)N[C@@H](CCCNC(=N)N)C(=O)O
[1]
  Activity: 83%
[2]
  IC50: 30 µM

## N=C(NCCC[C@H](NC(=O)c1sccc1NS(=O)(=O)c1ccc([N+](=O)[O-])cc1)C(=O)O)N[N+](=O)[O-]
[1]
  Activity: 3%

## Cc1nn(C)c(Cl)c1CNc1cccc(S(=O)(=O)Nc2ccsc2C(=O)N[C@@H](CCCNC(=N)N)C(=O)O)c1
[1]
  Activity: 88%
[2]
  IC50: 6 µM

## N=C(N)NCCC[C@H](NC(=O)c1ccccc1NS(=O)(=O)c1ccc(N)cc1)C(=O)O
[1]
  Activity: 70%

## N=C(N)NCCC[C@H](NC(=O)c1sccc1NS(=O)(=O)c1ccccc1N)C(=O)O
[1]
  Activity: 95%
[2]
  IC50: 17 µM
